Experiments:
[1] = target: T1, Hormone-sensitive lipase (Homo sapiens) (UniProt Q05469); experiment: Inhibition of recombinant human hormone sensitive lipase (HSL); parameters: concentration or dose not given beside the values; details: concentration not given here
T1 sequence (whole entry): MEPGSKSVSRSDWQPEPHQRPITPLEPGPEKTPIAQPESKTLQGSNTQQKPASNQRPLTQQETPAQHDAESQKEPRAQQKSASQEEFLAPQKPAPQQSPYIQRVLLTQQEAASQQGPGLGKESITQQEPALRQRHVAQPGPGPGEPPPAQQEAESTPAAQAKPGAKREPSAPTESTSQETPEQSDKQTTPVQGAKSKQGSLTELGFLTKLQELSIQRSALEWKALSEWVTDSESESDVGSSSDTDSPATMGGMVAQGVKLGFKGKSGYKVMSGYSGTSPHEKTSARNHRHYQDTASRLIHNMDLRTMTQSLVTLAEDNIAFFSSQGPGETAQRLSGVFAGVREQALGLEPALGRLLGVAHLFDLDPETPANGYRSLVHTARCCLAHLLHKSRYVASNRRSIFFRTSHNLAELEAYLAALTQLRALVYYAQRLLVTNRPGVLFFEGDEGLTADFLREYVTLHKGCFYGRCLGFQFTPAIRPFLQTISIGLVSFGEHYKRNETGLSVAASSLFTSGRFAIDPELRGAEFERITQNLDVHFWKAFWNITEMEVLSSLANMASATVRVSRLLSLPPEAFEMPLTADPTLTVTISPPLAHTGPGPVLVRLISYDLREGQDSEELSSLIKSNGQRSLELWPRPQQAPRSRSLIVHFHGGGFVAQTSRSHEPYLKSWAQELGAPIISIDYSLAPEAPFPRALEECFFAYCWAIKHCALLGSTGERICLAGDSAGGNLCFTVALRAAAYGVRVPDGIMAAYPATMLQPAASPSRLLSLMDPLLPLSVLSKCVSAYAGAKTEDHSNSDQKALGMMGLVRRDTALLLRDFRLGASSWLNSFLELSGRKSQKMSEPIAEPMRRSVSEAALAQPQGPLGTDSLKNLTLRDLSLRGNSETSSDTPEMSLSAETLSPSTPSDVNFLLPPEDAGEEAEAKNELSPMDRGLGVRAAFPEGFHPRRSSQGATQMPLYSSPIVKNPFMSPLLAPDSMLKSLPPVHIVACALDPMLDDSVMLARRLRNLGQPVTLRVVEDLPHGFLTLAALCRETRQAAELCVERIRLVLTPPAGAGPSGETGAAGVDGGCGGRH
In short: (§1)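 Purified recombinant human HSL (specific activity 2.6 U/mg protein) with triolein substrate. Activity measured at 37 °C as ³H-oleic acid release over time from a ³H-trioleoylglycerol emulsion stabilized with phospholipids. Bovine serum albumin served as fatty acid acceptor.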

Hormone-sensitive lipase = target: T2, Hormone-sensitive lipase (Homo sapiens, UniProt Q05469); experiment: Inhibition of human recombinant hormone sensitive lipase.; in short: as §1
T2 sequence (Q05469 whole entry): T1 sequence (whole entry)

Row | SMILES | inhibition [1] [%] | IC50 (Hormone-sensitive lipase) [nM]
1 | CC(C)(C)OC(=O)NN1CCc2ccccc2C1 | 8 | –
2 | O=C(NN1CCCCC1)Oc1ccc(Cl)cc1 | 99 | –
3 | CC1Cc2ccccc2CN1NC(=O)Oc1ccc(Cl)cc1 (stereo unspecified) | 99 | 35
4 | O=C(NN1CCc2ccccc2C1)Oc1ccc(Cc2ccccc2)cc1 | 97 | 97
5 | CC(C)(C)C1CCC(C(=O)Nc2ccc(OC(=O)NN3CCOCC3)cc2)CC1 (stereo unspecified) | 100 | 1
6 | O=C(NN1CCc2ccccc2C1)OCc1ccccc1 | 4 | –
7 | O=C(Cc1ccc(OC(=O)NN2CCOCC2)cc1)OCc1ccccc1 | 100 | 5
8 | CC(C)(C)CC(=O)Nc1ccc(OC(=O)NN2CCOCC2)cc1 | 99 | 47
9 | O=C(NN1CCc2ccccc2C1)Oc1ccccc1 | – | 205
10 | O=C(NN1CCc2ccccc2C1)Oc1ccc(Cl)cc1 | 98 | –
11 | COC(=O)c1ccc(OC(=O)NN2CCc3ccccc3C2)cc1 | 57 | –
12 | CN1CCN(NC(=O)Oc2ccc(Cl)cc2)CC1 | 98 | 515
13 | COc1ccc(OC(=O)NN2CCc3ccccc3C2)cc1 | 97 | –
14 | CC(C)(C)OC(=O)Nc1ccc(OC(=O)NN2CCc3ccccc3C2)cc1 | 98 | –
15 | COC(=O)Cc1ccc(OC(=O)NN2CCOCC2)cc1 | 95 | 716
16 | CC(=O)Nc1ccc(OC(=O)NN2CCc3ccccc3C2)cc1 | 7 | –
17 | CCCC(=O)Nc1ccc(OC(=O)NN2CCOCC2)cc1 | 84 | 3200
18 | CCOC(=O)Cc1ccc(OC(=O)NN2CCOCC2)cc1 | 99 | 138
19 | CC1c2ccccc2CCN1NC(=O)Oc1ccc(Cl)cc1 (stereo unspecified) | 91 | 32
20 | O=C(NN1CCCC1)Oc1ccc(Cl)cc1 | 100 | 24
21 | O=C(NN1CCOCC1)Oc1ccc(Cl)cc1 | 99 | 184
22 | O=C(NN1CCc2ccccc2C1)Oc1c(Cl)cccc1Cl | 3 | –
23 | O=C(NN1CCc2ccccc2C1)Oc1ccc(C(=O)c2ccccc2)cc1 | 21 | –
24 | CN(C(=O)Oc1ccc(Cl)cc1)N1CCc2ccccc2C1 | 2 | –
25 | CCOC(=O)NN1CCc2ccccc2C1 | 9 | –
26 | COc1ccccc1OC(=O)NN1CCc2ccccc2C1 | 76 | –
27 | CC(=O)Nc1ccc(OC(=O)NN2CCOCC2)cc1 | 20 | –
28 | O=C(NN1CCOCC1)Oc1ccc(NC(=O)C2CCCCC2)cc1 | 99 | 10
